{"source": "ChEMBL document CHEMBL1155840", "about": "“Sesquiterpenes from Celastrus vulcanicola as photosynthetic inhibitors” (J Nat Prod, 2008)", "key": {"[1]": {"test": "(§1) Inhibition of photosynthetic phosphorylation from water to methyl viologen in spinach leaves chloroplast", "assay_type": "functional, Spinacia oleracea", "conditions": "read-out: I50", "outline": "(§2)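 Isolated spinach chloroplasts (20 μg Chl/mL) osmotically ruptured in 100 mM sorbitol, 10 mM KCl, 5 mM MgCl₂, 0.001 M Na⁺-tricine, with 1 mM ADP, 3 mM Pi and 0.05 mM MV. ATP formed was calculated from light-driven alkalization, back-titrated with HCl. I50 read from concentration-response plots; average of three replicates.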"}, "[2]": {"system": "Spinacia oleracea", "test": "Effect on photosystem 2 interaction site in spinach thylakoid membrane assessed as chlorophil-a fluorescence parameter at 10 uM", "assay_type": "cell membranes"}, "[3]": {"system": "Spinacia oleracea", "test": "as §1", "assay_type": "functional", "outline": "as §2"}, "[4]": {"system": "Spinacia oleracea", "test": "Effect on uncoupled photosystem 2 in spinach chloroplast assessed as inhibition of electron transport rate of water to sodium silicomolybdate at 200 uM relative to control", "design": "scale not given: the % may be the effect or the level left", "outline": "(§3)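 PSII water→silicomolybdate measured in the uncoupled electron flow mixture without MV, plus 200 μM SiMo and 10 μM DCMU. Run at 20 °C with a chloroplast-only blank. Activity given as % of control; average of three replicates.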"}, "[5]": {"system": "Spinacia oleracea", "test": "Residual light activated thylakoid membrane bound Mg+ATPase activity in spinach leaves at 300 uM relative to control"}, "[6]": {"system": "Spinacia oleracea", "test": "Inhibition of light activated thylakoid membrane bound Mg+ATPase activity in spinach leaves at 100 uM relative to control", "conditions": "values are per cent of control", "outline": "(§4)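 Thylakoid membrane-bound Mg²⁺-ATPase measured during ATP hydrolysis. Released inorganic phosphate determined colorimetrically.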"}, "[7]": {"system": "Spinacia oleracea", "test": "Effect on uncoupled photosystem 1 in spinach chloroplast assessed as inhibition of electron transport rate of 2,6-dichlorophenol indophenol to methyl viologen at 300 uM relative to control", "design": "scale not given: the % may be the effect or the level left", "outline": "(§5)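 Uncoupled PSI flow measured polarographically in 3 mL basal uncoupled medium. Donor was 100 μM DCPIP reduced by 300 μM sodium ascorbate, with 10 μM DCMU to block PSII, 6 mM NH₄Cl and 0.05 mM MV as acceptor. Run at 20 °C; % of control; average of three replicates.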"}, "[8]": {"system": "Spinacia oleracea", "test": "Effect on ATP synthesis in spinach leaves chloroplast assessed as blockade of basal electron transport at 300 uM", "assay_type": "functional", "outline": "(§6)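 Spinach chloroplasts at 20 μg chlorophyll/mL, illuminated 1 min in basal electron transport medium (3 mL) with 0.05 mM MV as electron acceptor. Run at 20 °C with a chloroplast-only blank. Rates are in μequiv e⁻ h⁻¹ mg⁻¹ Chl; 100% is the control activity.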"}, "[9]": {"system": "Spinacia oleracea", "test": "Effect on uncoupled photosystem 2 in spinach chloroplast assessed as inhibition of electron transport rate of water to sodium silicomolybdate at 50 uM relative to control", "design": "scale not given: the % may be the effect or the level left", "outline": "as §3"}, "[10]": {"system": "Spinacia oleracea", "test": "Effect on ATP synthesis in spinach leaves chloroplast assessed as blockade of basal electron transport at 50 uM", "assay_type": "functional", "outline": "as §6"}, "[11]": {"system": "Spinacia oleracea", "test": "Effect on ATP synthesis in spinach leaves chloroplast assessed as blockade of uncoupled electron transport at 50 uM", "assay_type": "functional", "outline": "(§7)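 Uncoupled electron transport measured in basal medium with 6 mM NH₄Cl as uncoupler. Actinic light came from a projector lamp through a 5 cm 1% CuSO₄ filter for 2 min. Chloroplasts at 20 μg Chl/mL, 20 °C, blank with chloroplasts alone. Activity given as % of control.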"}, "[12]": {"system": "Spinacia oleracea", "test": "Effect on photosystem 2 interaction site in spinach thylakoid membrane assessed as chlorophil-a fluorescence parameter at 150 uM", "assay_type": "cell membranes", "outline": "(§8)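 Freshly lysed spinach chloroplasts (20 μg Chl mL⁻¹) in the basal noncyclic electron transport medium were incubated with the compound for 5 min in the dark at room temperature. Rapid polyphasic Chl a fluorescence of PSII was then recorded at room temperature using a 2 s saturating pulse (2500 μmol […] s⁻¹, 650 nm LEDs). F0, Fm, Fv/Fm and area were read.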"}, "[13]": {"system": "Spinacia oleracea", "test": "Effect on uncoupled photosystem 1 in spinach chloroplast assessed as inhibition of electron transport rate of tetramethyl-p-benzohydroquinone to methyl viologen at 300 uM relative to control", "design": "scale not given: the % may be the effect or the level left", "outline": "(§9)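 Uncoupled PSI flow TMQH₂→MV monitored polarographically at 20 °C in 3 mL basal electron medium. Additions were 100 μM TMQH₂/300 μM ascorbate, 10 μM DCMU and 6 mM NH₄Cl. Blank with chloroplasts alone; values as % of control; average of three replicates.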"}, "[14]": {"system": "Spinacia oleracea", "test": "Effect on photosystem 2 interaction site in spinach thylakoid membrane assessed as chlorophil-a fluorescence parameter at 300 uM", "assay_type": "cell membranes", "outline": "as §8"}, "[15]": {"system": "Spinacia oleracea", "test": "Inhibition of H+ATPase activity in spinach thylakoid membranes at 300 uM", "assay_type": "cell membranes", "outline": "as §4"}, "[16]": {"system": "Spinacia oleracea", "test": "Effect on ATP synthesis in spinach leaves chloroplast assessed as blockade of phosphorylating electron transport at 300 uM", "assay_type": "functional", "outline": "(§10)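 Photophosphorylating noncyclic electron transport run as the basal assay (chloroplasts 20 μg Chl/mL, 1 min light, MV acceptor) with 1 mM ADP and 3 mM Pi added. Temperature 20 °C with a chloroplast-only blank. Activity expressed as % of control.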"}, "[17]": {"system": "Spinacia oleracea", "test": "Effect on uncoupled photosystem 2 in spinach chloroplast assessed as inhibition of electron transport rate of water to 2,6-dicholorophenol indophenol at 100 uM relative to control", "design": "scale not given: the % may be the effect or the level left", "outline": "(§11)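 Uncoupled PSII water→DCPIP followed as DCPIP-supported O₂ evolution, measured polarographically. Basal medium used 300 μM K₃[Fe(CN)₆] in place of MV, with 1 μM DBMIB, 50 μM DCPIP and 6 mM NH₄Cl. Run at 20 °C; % of control; average of three replicates.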"}, "[18]": {"system": "Spinacia oleracea", "test": "Effect on uncoupled photosystem 1 in spinach chloroplast assessed as inhibition of electron transport rate of 2,6-dichlorophenol indophenol to methyl viologen at 200 uM relative to control", "design": "scale not given: the % may be the effect or the level left", "outline": "as §5"}, "[19]": {"system": "Spinacia oleracea", "test": "Effect on uncoupled photosystem 2 in spinach chloroplast assessed as inhibition of electron transport rate of water to sodium silicomolybdate at 100 uM relative to control", "design": "scale not given: the % may be the effect or the level left", "outline": "as §3"}, "[20]": {"system": "Spinacia oleracea", "test": "Effect on ATP synthesis in spinach leaves chloroplast assessed as blockade of phosphorylating electron transport at 50 uM", "assay_type": "functional", "outline": "as §10"}, "[21]": {"system": "Spinacia oleracea", "test": "Effect on uncoupled photosystem 1 in spinach chloroplast assessed as inhibition of electron transport rate of tetramethyl-p-benzohydroquinone to methyl viologen at 200 uM relative to control", "design": "scale not given: the % may be the effect or the level left", "outline": "as §9"}, "[22]": {"system": "Spinacia oleracea", "test": "Effect on uncoupled photosystem 2 in spinach chloroplast assessed as inhibition of electron transport rate of water to sodium silicomolybdate at 300 uM relative to control", "design": "scale not given: the % may be the effect or the level left", "outline": "as §3"}, "[23]": {"system": "Spinacia oleracea", "test": "Effect on uncoupled photosystem 2 in spinach chloroplast assessed as inhibition of electron transport rate of water to 2,6-dicholorophenol indophenol at 50 uM relative to control", "design": "scale not given: the % may be the effect or the level left", "outline": "as §11"}, "[24]": {"system": "Spinacia oleracea", "test": "Effect on uncoupled photosystem 1 in spinach chloroplast assessed as inhibition of electron transport rate of 2,6-dichlorophenol indophenol to methyl viologen at 100 uM relative to control", "design": "scale not given: the % may be the effect or the level left", "outline": "as §5"}, "[25]": {"system": "Spinacia oleracea", "test": "Effect on photosystem 2 interaction site in spinach thylakoid membrane assessed as chlorophil-a fluorescence parameter at 600 uM", "assay_type": "cell membranes", "outline": "as §8"}, "[26]": {"system": "Spinacia oleracea", "test": "Effect on uncoupled photosystem 1 in spinach chloroplast assessed as inhibition of electron transport rate of 2,6-dichlorophenol indophenol to methyl viologen at 50 uM relative to control", "design": "scale not given: the % may be the effect or the level left", "outline": "as §5"}, "[27]": {"system": "Spinacia oleracea", "test": "Inhibition of light activated thylakoid membrane bound Mg+ATPase activity in spinach leaves at 200 uM relative to control", "conditions": "values are per cent of control", "outline": "as §4"}, "[28]": {"system": "Spinacia oleracea", "test": "Effect on uncoupled photosystem 1 in spinach chloroplast assessed as inhibition of electron transport rate of tetramethyl-p-benzohydroquinone to methyl viologen at 50 uM relative to control", "design": "scale not given: the % may be the effect or the level left", "outline": "as §9"}, "[29]": {"system": "Spinacia oleracea", "test": "Effect on ATP synthesis in spinach leaves chloroplast assessed as blockade of uncoupled electron transport at 300 uM", "assay_type": "functional", "outline": "as §7"}, "[30]": {"system": "Spinacia oleracea", "test": "Effect on uncoupled photosystem 2 in spinach chloroplast assessed as inhibition of electron transport rate of water to 2,6-dicholorophenol indophenol at 300 uM relative to control", "design": "scale not given: the % may be the effect or the level left", "outline": "as §11"}, "[31]": {"system": "Spinacia oleracea", "test": "Effect on uncoupled photosystem 2 in spinach chloroplast assessed as inhibition of electron transport rate of water to 2,6-dicholorophenol indophenol at 200 uM relative to control", "design": "scale not given: the % may be the effect or the level left", "outline": "as §11"}, "[32]": {"system": "Spinacia oleracea", "test": "Effect on uncoupled photosystem 1 in spinach chloroplast assessed as inhibition of electron transport rate of tetramethyl-p-benzohydroquinone to methyl viologen at 100 uM relative to control", "design": "scale not given: the % may be the effect or the level left", "outline": "as §9"}}, "note": "Activity calls are given as the source filed them. The rule behind the calls is not given here."}
{"smiles": "CC(=O)O[C@H]1CC[C@@H](C)[C@]23OC(C)(C)[C@H]([C@H](OC(=O)/C=C/c4ccccc4)[C@H](OC(=O)c4ccccc4)[C@]12C)[C@H]3O", "values": [{"measurement": "IC50", "setting": "[1]", "result": 44, "unit": "µM"}]}
{"smiles": "CN(C)C(=O)Nc1ccc(Cl)c(Cl)c1", "values": [{"measurement": "Flu intensity", "setting": "[2]", "result": 1200}]}
{"smiles": "CC(=O)O[C@H]1CC[C@](C)(O)[C@]23OC(C)(C)[C@H]([C@H](OC(=O)/C=C/c4ccccc4)[C@H](OC(=O)c4ccccc4)[C@]12C)[C@H]3OC(C)=O", "values": [{"measurement": "Activity", "setting": "[3]", "result": "inactive"}]}
{"smiles": "CC(=O)O[C@H]1CC[C@](C)(O)[C@]23OC(C)(C)[C@H]([C@H](OC(=O)/C=C/c4ccccc4)[C@H](OC(=O)c4ccccc4)[C@]12C)[C@H]3O", "values": [{"measurement": "Activity", "setting": "[4]", "result": 21, "unit": "%"}, {"measurement": "residual activity", "setting": "[5]", "result": 87, "unit": "%"}, {"measurement": "residual activity", "setting": "[6]", "result": 91, "unit": "%"}, {"measurement": "Activity", "setting": "[7]", "result": 100, "unit": "%"}, {"measurement": "inhibition", "setting": "[8]", "result": 32, "unit": "%"}, {"measurement": "Activity", "setting": "[9]", "result": 32, "unit": "%"}, {"measurement": "inhibition", "setting": "[10]", "result": 83, "unit": "%"}, {"measurement": "IC50", "setting": "[1]", "result": 25, "unit": "µM"}, {"measurement": "inhibition", "setting": "[11]", "result": 26, "unit": "%"}, {"measurement": "Flu intensity", "setting": "[12]", "result": 1220}, {"measurement": "Activity", "setting": "[13]", "result": 131, "unit": "%"}, {"measurement": "Flu intensity", "setting": "[14]", "result": 1260}, {"measurement": "inhibition", "setting": "[15]", "result": 13, "unit": "%"}, {"measurement": "inhibition", "setting": "[16]", "result": 68, "unit": "%"}, {"measurement": "Activity", "setting": "[17]", "result": 80, "unit": "%"}, {"measurement": "Activity", "setting": "[18]", "result": 100, "unit": "%"}, {"measurement": "Activity", "setting": "[19]", "result": 32, "unit": "%"}, {"measurement": "inhibition", "setting": "[20]", "result": 79, "unit": "%"}, {"measurement": "Activity", "setting": "[21]", "result": 120, "unit": "%"}, {"measurement": "Activity", "setting": "[22]", "result": 11, "unit": "%"}, {"measurement": "Activity", "setting": "[23]", "result": 93, "unit": "%"}, {"measurement": "Activity", "setting": "[24]", "result": 100, "unit": "%"}, {"measurement": "Flu intensity", "setting": "[25]", "result": 875}, {"measurement": "Activity", "setting": "[26]", "result": 106, "unit": "%"}, {"measurement": "residual activity", "setting": "[27]", "result": 89, "unit": "%"}, {"measurement": "Activity", "setting": "[28]", "result": 115, "unit": "%"}, {"measurement": "inhibition", "setting": "[29]", "result": 52, "unit": "%"}, {"measurement": "Activity", "setting": "[30]", "result": 64, "unit": "%"}, {"measurement": "Activity", "setting": "[31]", "result": 71, "unit": "%"}, {"measurement": "Activity", "setting": "[32]", "result": 129, "unit": "%"}]}
